Activity calls are given as the source filed them. The rule behind the calls is not given here.
Tests used:
[1] = test system: HD-MB03; experiment: Induction of cell cycle arrest in human HD-MB03 cells assessed as accumulation of cells at G1 phase at 10 uM incubated for 72 hrs by RNase/PI staining based cytofluorimetric analysis (reference value: 54.7%); type: functional
[2] = test system: HD-MB03; experiment: Antiproliferative activity against human HD-MB03 cells assessed as cell growth inhibition incubated for 72 hrs by resazurin dye based analysis; type: functional
Outline: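 Cells seeded at 2000/well, treated 24 h later with compounds in a 6-point 2-fold dose series, duplicate wells, two independent experiments. After 72 h, resazurin was added at 44 µM final for 3 h at 37 °C and fluorescence was read at 590 nm. Viability was normalized to 1 µM bortezomib (positive) and 0.5% DMSO (negative) controls. GI50 is the mean ± SEM of dose-response curves.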

[3] = test system: HD-MB03; experiment: Cytotoxicity against human HD-MB03 cells assessed as inhibition of cell growth at 2.5 uM incubated for 72 hrs by resazurin dye based analysis relative to control; type: functional
Outline: (§1)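 Resazurin viability in HD-MB03 cells, 2000/well, single-agent arm of the 6x6 matrix. Inhibitor was added 24 h after seeding, in a 6-point 2-fold series, duplicates, two independent experiments. After 72 h exposure, resazurin was added at 44 µM final for 3 h at 37 °C and fluorescence read at 590 nm. Viability normalized to 1 µM bortezomib and 0.5% DMSO controls.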

[4] = target: T1, BAG family molecular chaperone regulator 3 (Homo sapiens, UniProt O95817); experiment: Binding affinity to CM4 sensorchip immobilized C-terminal His tagged human BAG3 transfected in HEK293T cells assessed as signal saturation at 50 uM by SPR analysis
T1 sequence (O95817 whole entry): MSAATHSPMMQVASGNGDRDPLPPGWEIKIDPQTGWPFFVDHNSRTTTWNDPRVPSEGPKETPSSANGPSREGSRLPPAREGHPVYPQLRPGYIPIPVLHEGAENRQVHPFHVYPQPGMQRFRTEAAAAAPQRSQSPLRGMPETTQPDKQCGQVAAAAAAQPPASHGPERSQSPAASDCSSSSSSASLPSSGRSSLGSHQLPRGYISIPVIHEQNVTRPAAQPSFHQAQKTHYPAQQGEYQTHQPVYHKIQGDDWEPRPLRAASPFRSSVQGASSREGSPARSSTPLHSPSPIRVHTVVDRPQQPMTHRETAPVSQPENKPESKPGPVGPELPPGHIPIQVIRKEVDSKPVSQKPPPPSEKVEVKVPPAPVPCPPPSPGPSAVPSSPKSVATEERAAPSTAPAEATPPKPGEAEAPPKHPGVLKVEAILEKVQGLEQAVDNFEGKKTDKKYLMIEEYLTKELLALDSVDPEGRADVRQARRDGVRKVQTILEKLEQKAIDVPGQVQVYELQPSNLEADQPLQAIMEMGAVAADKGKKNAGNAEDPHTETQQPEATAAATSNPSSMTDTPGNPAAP

[5] = test system: HD-MB03; experiment: Sensitization of chemotherapy induced cytotoxicity against human HD-MB03 cells assessed as inhibition of cell growth at 5 uM incubated for 72 hrs in presence of 0.12 unit of vincristine, etoposide, cisplatin, cyclophosphamide by resazurin dye based analysis (reference value: 51.43 +/- 1.17%); type: functional
[6] = test system: HD-MB03; experiment: Sensitization of chemotherapy induced cytotoxicity against human HD-MB03 cells assessed as inhibition of cell growth at 5 uM incubated for 72 hrs in presence of 1 unit of vincristine, etoposide, cisplatin, cyclophosphamide by resazurin dye based analysis (reference value: 91.53 +/- 1.15%); type: functional
[7] = test system: HD-MB03; experiment: Cytotoxicity against human HD-MB03 cells assessed as inhibition of cell growth at 1.25 uM incubated for 72 hrs by resazurin dye based analysis relative to control; type: functional; outline: as §1
[8] = test system: HD-MB03; experiment: Induction of autophagy in human HD-MB03 cells assessed as autophagic vacuole formation at 20 uM incubated for 24 hrs by bright field imaging analysis; type: functional, cell-based
[9] = test system: HD-MB03; experiment: Sensitization of chemotherapy induced cytotoxicity against human HD-MB03 cells assessed as inhibition of cell growth at 20 uM incubated for 72 hrs in presence of 0.25 unit of vincristine, etoposide, cisplatin, cyclophosphamide by resazurin dye based analysis (reference value: 73.44 +/- 0.92%); type: functional
[10] = test system: HD-MB03; experiment: Sensitization of chemotherapy induced cytotoxicity against human HD-MB03 cells assessed as inhibition of cell growth at 20 uM incubated for 72 hrs in presence of 0.12 unit of vincristine, etoposide, cisplatin, cyclophosphamide by resazurin dye based analysis (reference value: 51.43 +/- 1.17%); type: functional
[11] = test system: HD-MB03; experiment: Sensitization of chemotherapy induced cytotoxicity against human HD-MB03 cells assessed as inhibition of cell growth at 1.25 uM incubated for 72 hrs in presence of 0.12 unit of vincristine, etoposide, cisplatin, cyclophosphamide by resazurin dye based analysis (reference value: 51.43 +/- 1.17%); type: functional
[12] = test system: HD-MB03; experiment: Induction of apoptosis in human HD-MB03 cells assessed as increase in total apoptotic cells at 20 uM incubated for 24 hrs in presence of chloroquine by Annexin V-FITC/PI staining based cytofluorimetric analysis; type: functional, cell-based
Outline: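 HD-MB03 cells exposed to 20 µM with or without chloroquine for 24 h, then stained with annexin V-FITC and PI for flow cytometry. Mean ± SEM of three independent experiments.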

[13] = target: T1, BAG family molecular chaperone regulator 3; experiment: Binding affinity to C-terminal His tagged human BAG3 transfected in HEK293T cells assessed as intermolecular nuclear overhauser effect mediated protein magnetization at 125 uM by waterLOGSY experiment; type: cell-based
Outline: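 Ligand-observed NMR in 50 mM sodium phosphate pH 7.8, 150 mM NaCl, 0.04% NaN3, 1.3% DMSO-d6, 5% D2O. Compound at 125 µM with 5 µM BAG3-His (HEK-293T expressed, purified by IMAC and SEC), each also run without protein. WaterLOGSY used 240 scans, 1.5 s mixing and water inversion at 4.7 ppm. STD used 256 scans with protein saturation at 0.4 ppm.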

[14] = test system: HD-MB03; experiment: Sensitization of chemotherapy induced cytotoxicity against human HD-MB03 cells assessed as inhibition of cell growth at 20 uM incubated for 72 hrs in presence of 2 unit of vincristine, etoposide, cisplatin, cyclophosphamide by resazurin dye based analysis (reference value: 97.7 +/- 1.3%); type: functional
[15] = test system: HD-MB03; experiment: Induction of autophagy in human HD-MB03 cells assessed as increase in LC3 green fluorescence at 20 uM incubated for 24 hrs by immunofluorescence analysis; type: functional, cell-based
Outline: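 HD-MB03 cells transfected with a fluorescent LC3 plasmid, then treated 24 h later with 20 µM, alone or with chloroquine, for 24 h. Live cells stained 30 min with 50 nM LysoTracker Red and 10 µM Hoechst, then imaged by confocal microscopy. Fluorescence per field was expressed relative to DMSO control set to 1. Mean ± SD of three experiments; 2-way ANOVA.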

[16] = test system: HD-MB03; experiment: Sensitization of chemotherapy induced cytotoxicity against human HD-MB03 cells assessed as inhibition of cell growth at 2.5 uM incubated for 72 hrs in presence of 0.5 unit of vincristine, etoposide, cisplatin, cyclophosphamide by resazurin dye based analysis (reference value: 83.74+/- 0.54%); type: functional
[17] = test system: HD-MB03; experiment: Induction of autophagy in human HD-MB03 cells assessed as autophagic vacuole formation in presence of chloroquine at 20 uM incubated for 24 hrs by bright field imaging analysis; type: functional, cell-based
[18] = Cytotoxicity against PHA stimulated human PBMC cells assessed as cell growth inhibition incubated for 72 hrs by MTT assay; type: toxicity, cell-based
[19] = test system: HD-MB03; experiment: Sensitization of chemotherapy induced cytotoxicity against human HD-MB03 cells assessed as inhibition of cell growth at 1.25 uM incubated for 72 hrs in presence of 1 unit of vincristine, etoposide, cisplatin, cyclophosphamide by resazurin dye based analysis (reference value: 91.53 +/- 1.15%); type: functional
[20] = target: T1, BAG family molecular chaperone regulator 3; experiment: Binding affinity to CM4 sensorchip immobilized glycosylated C-terminal His tagged human BAG3 transfected in HEK293T cells assessed as dissociation constant by SPR analysis
Outline: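 SPR single-cycle kinetics on CM4-immobilized HEK-293T-expressed BAG3-His. Increasing compound concentrations in PBS with 5% DMSO and 0.05% P20 were injected at 30 µL/min without regeneration between injections, with blank subtraction. Kd from steady-state analysis, reported as mean ± SEM and compared by Student t-test.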

[21] = test system: HD-MB03; experiment: Sensitization of chemotherapy induced cytotoxicity against human HD-MB03 cells assessed as inhibition of cell growth at 10 uM incubated for 72 hrs in presence of 2 unit of vincristine, etoposide, cisplatin, cyclophosphamide by resazurin dye based analysis (reference value: 97.7 +/- 1.3%); type: functional

Activity [4]: Active
Activity [13]: Active
Kd [20]: 45 µM
Structure (SMILES): CC(C(=O)N1CCOCC1)N1C(=O)S/C(=C\c2cccc(O)c2O)C1=O (racemic)
Activity [1]: 74%
GI50 [2]: 11.2 µM
inhibition at 2.5 µM [3]: -8.3%
inhibition at 5 µM [5]: 62.3%
inhibition at 5 µM [6]: 92%
inhibition at 1.25 µM [7]: -11.8%
Activity [8]: Active
inhibition at 20 µM [9]: 80.8%
inhibition at 20 µM [10]: 75%
inhibition at 1.25 µM [11]: 47.7%
Activity [12]: Active
inhibition at 20 µM [14]: 90.5%
Activity [15]: Active
inhibition at 2.5 µM [16]: 83.3%
Activity [17]: inactive
GI50 at 72 h [18]: > 100 µM
inhibition at 1.25 µM [19]: 93.1%
inhibition at 10 µM [21]: 93.2%

Source: ChEMBL document CHEMBL5335790, “Design, synthesis and biological evaluation of novel 2,4-thiazolidinedione derivatives able to target the human BAG3 protein” (Eur J Med Chem, 2023)
